High-throughput results (PubChem)
TDP2 absorb – blocks human TDP2 phosphodiesterase activity. 0.34% of 370,000 active. inhibition, % at 12.8 µM. AID 720702. recombinant TDP2, T5PNP hydrolysis, p-nitrophenol absorbance 415 nm;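 active means inhibition above the mean of all tested compounds plus 3 SD, set per campaign, cut at about 25% in these data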;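 further: 0% = DMSO with enzyme and 100% = buffer with substrate but no TDP2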
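System – recombinant human TDP2 · Amount – 120 nM TDP2 per well · Buffer or medium – Mg2+-containing Tris-HCl buffer, pH 7.5 · Reagent – T5PNP substrate, 5 mM · Dosing – 12.8 µM single point, 1% DMSO · Incubation – 2 h at 37 °C · Measured by – epi absorbance · Read-out basis – percent inhibition · Benchmarks – high control without enzyme, low control DMSO plus TDP2 · Repeats – singlicate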
LEDGF integ inh – blocks HIV-1 LEDGF/p75-dependent DNA integration; TR-FRET IN-LEDGF/p75 DNA integration, Eu/Cy5; inhibition, % at 3.7 µM; 0.64% of 370,000 active; AID 743269;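 active means inhibition above the screen-wide mean plus 3 SD, cut at about 13% in these data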;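 further: signal is the Cy5 over europium emission ratio at 671 and 618 nm; 0% = plate median of compound wells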
UHRF1 MBD2 ctr – human UHRF1 methylated DNA binding inhibitors | Q96T88 | UHRF1 binding to methylated oligo, TR-FRET | inhibition, % at 4.4 µM | 0.75% of 370,000 active; in the data active means inhibition above about 21%;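 further: UHRF1 SRA domain binding a hemimethylated CpG hairpin DNA probe; 0% = median of test compound wells and 100% = reference inhibitor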
Target sequence (Q96T88 whole entry, looked up, the tested form may be a part): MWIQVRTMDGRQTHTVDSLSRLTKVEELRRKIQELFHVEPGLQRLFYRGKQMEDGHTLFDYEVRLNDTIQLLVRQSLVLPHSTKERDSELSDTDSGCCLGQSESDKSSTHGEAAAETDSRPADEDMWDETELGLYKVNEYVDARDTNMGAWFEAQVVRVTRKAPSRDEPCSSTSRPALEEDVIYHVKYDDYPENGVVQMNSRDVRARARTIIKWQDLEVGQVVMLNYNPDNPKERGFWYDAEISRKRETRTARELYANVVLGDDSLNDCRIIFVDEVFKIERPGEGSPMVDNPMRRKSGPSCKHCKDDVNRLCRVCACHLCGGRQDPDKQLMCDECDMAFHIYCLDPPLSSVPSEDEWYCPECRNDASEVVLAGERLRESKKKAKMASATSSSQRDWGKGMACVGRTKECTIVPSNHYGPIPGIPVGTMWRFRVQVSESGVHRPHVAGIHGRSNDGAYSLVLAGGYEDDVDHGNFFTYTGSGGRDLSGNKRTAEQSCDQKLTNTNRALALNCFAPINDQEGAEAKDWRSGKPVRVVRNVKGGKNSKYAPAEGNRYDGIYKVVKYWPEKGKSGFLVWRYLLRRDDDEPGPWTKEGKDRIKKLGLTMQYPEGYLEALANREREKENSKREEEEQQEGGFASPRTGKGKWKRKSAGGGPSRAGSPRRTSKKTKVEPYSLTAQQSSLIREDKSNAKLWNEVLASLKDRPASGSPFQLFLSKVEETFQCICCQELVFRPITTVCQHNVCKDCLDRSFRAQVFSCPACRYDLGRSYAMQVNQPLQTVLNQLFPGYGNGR
MBD2 inh – MBD2-methylated oligo binding inhibition | 0.31% of 370,000 active | AID 686964 | Q9UBB5 | inhibition, % at 4.4 µM | TR-FRET, MBD2 binding to methylated oligonucleotide; in the data active means inhibition above about 13%
TDP2 confirm – human TDP2 inhibition, confirmation; shares compounds with TDP2 absorb; 22% of 1,100 active; recombinant human TDP2, absorbance read-out; inhibition, % at 12.8 µM; in the data active means inhibition above about 25%;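 further: 0% = vehicle with enzyme and 100% = no enzyme buffer only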
IN multimer up – counter-screen for LEDGF/p75 integration inhibitors: HIV-1 integrase multimerization activators. 17% of 2,000 active. TR-FRET HIV-1 integrase multimerization, biochemical. shares compounds with LEDGF integ inh. activation, % at 7.7 µM; in the data active means activation above about 8.9%
TRFRET interf – TR-FRET optical interference, LEDGF/p75 integration counter-screen | shares compounds with LEDGF integ inh | AID 1053135 | 2,000 tested, under 10 active | TR-FRET optical interference counterscreen, HIV-1 IN multimerization | inhibition, % at 7.7 µM;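 active means inhibition above the mean over all tested compounds plus 3 SD, which no compound reached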;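 further: 0% = integrase with antibodies and DMSO and 100% = antibodies without integrase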
IN-LEDGF confirm – LEDGF/p75-dependent HIV-1 integration inhibition, confirmation | shares compounds with LEDGF integ inh | TR-FRET LEDGF/p75-dependent HIV-1 integration, biochemical | inhibition, % at 3.7 µM | 36% of 2,000 active | AID 1053136; in the data active means inhibition above about 14%
The depositor's hits bear a star; nt = no result shown. Only some compounds are listed: those with a hit (about 1.6% of all), similar ones and a draw of the others.

SMILES | TDP2 absorb | LEDGF integ inh | UHRF1 MBD2 ctr | MBD2 inh | TDP2 confirm | IN multimer up | TRFRET interf | IN-LEDGF confirm
CCOC(=O)c1cc2c(=Cc3ccc(N(C)C)cc3)c3ccccc3n2[n+]1C | 51.6* | 21.1* | 30.0* | 1.9 | 56.2* | 20.3* | -72.7 | 53.7*
C[n+]1c(-c2ccccc2)cc2c(=Cc3ccccc3)c3ccccc3n21 | 36.2* | 28.1* | 6.1 | -10.3 | 46.8* | 3.9 | -14.3 | 45.3*
O=C1[C@H](Oc2ccccc2)[C@@H](c2ccccc2)N1c1ccncc1 | 3.6 | -2.6 | -1.1 | 3.2 | nt | nt | nt | nt
CCc1nnc(N/N=C/c2ccc(N3CCC(C)CC3)c([N+](=O)[O-])c2)n1N | 68.0* | 38.1* | -6.2 | -1.1 | 12.4 | 2.4 | -8.6 | 0.4
Nc1ccccc1SCC(=O)Nc1ccc(N2CCOCC2)cc1 | 28.4* | 17.9* | -5.5 | -4.4 | 7.0 | 1.9 | -9.7 | 1.1
CCc1ccc(CNC(=O)c2nn(C)c3c2CS(=O)(=O)c2ccccc2-3)cc1 | -3.1 | -5.7 | 1.2 | -7.9 | nt | nt | nt | nt
CC(C)C1NC2(C(=O)c3ccccc3C2=O)C2C(=O)N(c3ccc(F)cc3)C(=O)C12 (stereo not given) | 40.0* | 38.8* | 0.0 | -3.3 | 1.6 | 1.6 | -5.9 | -1.4
O=C(NCc1ccccn1)C1Nc2ccc(OC(F)(F)F)cc2C2C=CCC12 (stereo not given) | 10.8 | 0.9 | -7.5 | 2.0 | nt | nt | nt | nt
O=C(O)CSc1nnc(NC(=O)CN2CCOCC2)s1 | 7.0 | 4.1 | -2.2 | -2.8 | nt | nt | nt | nt
CC(Nc1cccc2ccccc12)C(=O)N/N=C/c1ccccn1 (stereo not given) | 26.4* | 23.4* | 3.7 | -3.9 | 3.8 | 2.9 | -14.7 | -3.8
Cc1ccc(C(=O)Nc2c(-c3ccc(Cl)cc3)[nH][nH]c2=O)cc1 | 61.5* | 13.9* | 3.6 | 2.4 | 26.9* | 3.5 | -12.5 | 1.4
C[C@H]1CN([C@@H](C)CO)C(=O)CCCn2nncc2CO[C@H]1CN(C)S(=O)(=O)c1ccc(Cl)cc1 | -4.1 | -0.7 | 1.5 | -4.2 | nt | nt | nt | nt
CC(NC(=O)Nc1ccc(O)cc1)(C(F)(F)F)C(F)(F)F | 27.8* | 19.5* | -1.1 | -7.3 | 19.2 | 4.2 | -15.0 | -4.0
CC(=O)N(/N=C1\Sc2ccccc2C1=O)c1cccc(C)c1 | 68.9* | 22.2* | -10.6 | -6.1 | 52.9* | -0.9 | 3.2 | 50.9*
Cc1nnc(N/N=C/c2ccc([N+](=O)[O-])cc2)n1N | 55.1* | 79.4* | 18.6 | -1.9 | 0.1 | 1.2 | -4.2 | -2.6
C[C@@H]1CN([C@H](C)CO)C(=O)CCCn2nncc2CO[C@@H]1CN(C)C(=O)c1ccncc1 | -9.0 | 5.3 | -1.2 | 2.0 | nt | nt | nt | nt
COc1ccc(OC)c(S(=O)(=O)Oc2ccc(N)c3ccccc23)c1 | 33.1* | 14.0* | -4.5 | -10.4 | -0.1 | 4.2 | -14.9 | -0.6
O=C(O)CSc1cc(NS(=O)(=O)c2ccc(Br)cc2)c2ccccc2c1O | 70.4* | 24.5* | -5.6 | -9.3 | 55.5* | 0.7 | -2.3 | 50.7*
CN1c2ccccc2C(C)(C)C12C=Nc1c(cc(N3CCOCC3)c3ccccc13)O2 (stereo not given) | 53.4* | 14.0* | 7.6 | -7.1 | 11.6 | 1.7 | -6.2 | -1.1
C/C(=N\NS(C)(=O)=O)c1ccc(C)cc1 | 8.9 | -0.3 | 1.2 | 1.8 | nt | nt | nt | nt
C/C(=C\C(=O)c1ccccc1)Nc1ccc(N2CCOCC2)cc1 | 33.4* | 21.8* | 1.2 | -4.6 | -5.9 | 3.0 | -10.6 | -7.5
CCN(CC)CC(O)COc1ccc2c(c1)c(C(C)=O)c(C)n2-c1ccccc1 (stereo not given) | 0.1 | -0.6 | 1.9 | -1.0 | nt | nt | nt | nt
CC(=O)c1ccc(NC(=S)Nc2ccc(N3CCOCC3)cc2)cc1 | 27.9* | 15.0* | 2.1 | -3.5 | 8.0 | -0.3 | 1.4 | 1.6
O=[N+]([O-])c1cc([N+](=O)[O-])c2nonc2c1Nc1ccc(O)cc1 | 24.6* | 15.0* | -2.6 | -13.0 | 6.6 | 5.6 | -19.9 | 3.2
O=C(O)Cc1sc(Nc2cccc3ccccc23)nc1-c1ccccc1 | -19.5 | 1.2 | 0.6 | 1.1 | nt | nt | nt | nt
SMILES | TDP2 absorb | LEDGF integ inh | UHRF1 MBD2 ctr | MBD2 inh | TDP2 confirm | IN multimer up | TRFRET interf | IN-LEDGF confirm
CCOC(=O)c1c(C)[nH]c(C(=O)N2CCCC(C(=O)c3ccccc3OC)C2)c1C (stereo not given) | 3.0 | -0.4 | 2.0 | 0.1 | nt | nt | nt | nt
CC(=O)N1CCN(C(=O)CCNS(=O)(=O)c2ccc(Br)cc2)CC1 | 6.3 | 4.6 | 0.3 | -1.6 | nt | nt | nt | nt
CC(C)(C)S(=O)(=O)N1C[C@H]2C(=CC[C@@H]3C(=O)N(c4ccccc4)C(=O)[C@@H]32)[C@H]1CCO | 3.7 | 7.2 | 5.4 | -0.4 | nt | nt | nt | nt
O=C(O)Cc1ccc(N2N=C(c3ccccc3)CC2=O)cc1 | 70.7* | 26.1* | 18.0 | 8.9 | 4.7 | 1.1 | -5.3 | 9.8
Cc1nnc(N/N=C\c2ccc(-c3cccc(C(=O)O)c3)o2)n1N | 59.1* | 52.7* | 5.5 | -4.8 | 7.6 | 5.4 | -19.3 | 0.2
Cc1ccc(S(=O)(=O)NN=C2CC(C)(C)OC2(C)C)cc1 | 5.5 | -4.6 | -0.3 | 0.1 | nt | nt | nt | nt
CCCCCCCCN1C(=O)N(Cc2ccc(OC)cc2)S(=O)(=O)c2ccc(F)cc21 | 8.9 | -1.1 | -2.8 | -1.6 | nt | nt | nt | nt
CC1CCN(c2ccccc2NC(=O)c2ccc(N3CCOCC3)c([N+](=O)[O-])c2)CC1 | 4.8 | -1.4 | 0.8 | 2.0 | nt | nt | nt | nt
CC1OC2CC(=O)OC2C2=C1C(=O)c1c(O)cccc1C2=O (stereo not given) | 41.9* | 19.3* | 17.7 | -2.1 | 44.4* | -0.9 | 3.2 | 40.5*
N#Cc1cc2ccc(N3CCOCC3)cc2cc1C#N | 68.7* | 31.4* | -0.8 | -7.4 | 5.9 | 4.3 | -15.4 | 4.1
CC1=CC2(O)OCCN(CCO)C2=CC1=O (stereo not given) | 32.5* | 31.3* | 10.0 | 2.1 | 9.3 | 3.8 | -19.3 | 14.0*
Cc1ccc(NC(=O)CSc2nc3ccccc3c(=O)n2CCCN2CCCCC2)cc1C | 2.9 | 0.4 | 1.7 | -1.1 | nt | nt | nt | nt
O=C(CN1C(=O)c2ccccc2S1(=O)=O)c1ccc(O)c(O)c1 | 0.7 | -8.1 | 2.0 | 2.5 | nt | nt | nt | nt
COc1ccc(/C=C2\SC(=Nc3ccccc3OC)NC2=O)cc1 | 6.4 | 0.0 | -2.0 | -2.1 | nt | nt | nt | nt
C[C@H](CO)N1C[C@H](C)[C@@H](CN(C)S(=O)(=O)c2ccc(F)cc2)Oc2ncc(Br)cc2C1=O | 4.1 | -0.2 | 16.9 | 2.9 | nt | nt | nt | nt
S=C(Nc1ccc2nsnc2c1)N1CCCCC1 | 75.9* | 16.7* | 5.6 | -4.9 | 54.4* | 0.7 | -2.4 | 5.0
COCCn1c(N)c(S(=O)(=O)c2cccs2)c2nc3ccccc3nc21 | 57.5* | 13.9* | 12.0 | -4.8 | -6.5 | 0.5 | -2.5 | -4.1
CN(C1CCCC1)C1CCN(C(=O)CNC(=O)/C=C/c2ccccc2)CC1 | 11.7 | -0.9 | 3.5 | -4.0 | nt | nt | nt | nt
O=C(c1ccc(C(F)(F)F)cc1)N1CCC(=O)N(C(COCc2ccc(Cl)cc2)Cc2ccccc2)CC1 (stereo not given) | -4.6 | -0.2 | -0.5 | -2.1 | nt | nt | nt | nt
